High-throughput results (PubChem BioAssay)
PAFAH2 inh: PAFAH2 (human) inhibition. 340,000 tested, 0.99% active. inhibition, % at 3.39 µM. recombinant PAFAH2, FP-rhodamine activity probe, fluorescence polarization. Q99487;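 active means inhibition above the mean over all tested compounds plus 3 SD, cut at about 30% in these data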;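 further: inhibitors block probe labeling of enzyme so polarization drops; 0% = enzyme with DMSO and 100% = wells lacking PAFAH2 protein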
PAFAH1B2 FP inh: blocks human PAF acetylhydrolase 1b catalytic subunit 2 | P68402 | recombinant PAFAH1B2, FP-rhodamine activity probe, fluorescence polarization | inhibition, % at 3.39 µM | 340,000 tested, 1.2% active | AID 492953;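 active means inhibition above the mean of all tested compounds plus 3 SD, cut at about 24% in these data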;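 further: 0% = enzyme with DMSO and 100% = wells lacking PAFAH1B2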
Target sequence (P68402 whole entry, looked up): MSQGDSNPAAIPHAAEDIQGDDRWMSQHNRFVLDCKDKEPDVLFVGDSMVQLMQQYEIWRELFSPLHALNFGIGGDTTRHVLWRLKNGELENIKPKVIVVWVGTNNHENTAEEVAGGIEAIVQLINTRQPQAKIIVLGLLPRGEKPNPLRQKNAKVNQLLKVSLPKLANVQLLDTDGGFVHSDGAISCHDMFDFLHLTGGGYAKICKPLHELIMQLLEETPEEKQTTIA
HTRA1 inhibitor: inhibitors of human serine peptidase HTRA1; 340,000 tested, 0.5% active; Q92743; inhibition, % at 5.96 µM; recombinant HTRA1, FP-rhodamine activity-based probe, fluorescence polarization; AID 504803; in the data active means inhibition above about 36%;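 further: 0% = enzyme with DMSO and 100% = wells lacking enzyme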
mABHD4 FP: inhibitors of mouse ABHD4; purified mABHD4, FP-Rh probe fluorescence polarization; inhibition, % at 8.92 µM; 370,000 tested, 0.54% active; AID 720543;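 active means inhibition exceeding the mean over every tested compound plus 3 SD, cut at about 30% in these data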;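 further: 0% = plate median of compound wells and 100% = S159A mutant with DMSO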
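Doses – 8.92 µM, single dose · Material – wild-type mouse ABHD4 protein · Replication – single well per compound (singlicate) · Measure – percent inhibition of probe binding, normalized to plate controls · Schedule – 45 min compound pre-incubation plus 60 min probe step, 25 °C · Detection – fluorescence polarization with parallel and perpendicular emission, 525/598 nm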
pPAFAH FP inh: inhibitors of human plasma PAF acetylhydrolase (pPAFAH). inhibition, % at 3.39 µM. Q13093. recombinant pPAFAH, FP-rhodamine probe fluorescence polarization. 330,000 tested, 1.5% active;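 active means inhibition above the mean inhibition across the screen plus 3 SD, cut at about 25% in these data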;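 further: inhibitors block binding of the rhodamine activity-based probe so polarization drops; 0% = enzyme with DMSO and 100% = wells lacking pPAFAH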
PAFAH1B3 inh: PAFAH1B3 (human) inhibition; inhibition, % at 3.39 µM; 340,000 tested, 0.28% active; recombinant PAFAH1B3, FP-rhodamine probe, fluorescence polarization; AID 492972; Q15102;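 active means inhibition above the screen-wide average of all tested compounds plus 3 SD, cut at about 25% in these data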;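 further: 0% = enzyme with DMSO only and 100% = wells lacking PAFAH1B3 protein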
Target sequence (Q15102 whole entry, looked up): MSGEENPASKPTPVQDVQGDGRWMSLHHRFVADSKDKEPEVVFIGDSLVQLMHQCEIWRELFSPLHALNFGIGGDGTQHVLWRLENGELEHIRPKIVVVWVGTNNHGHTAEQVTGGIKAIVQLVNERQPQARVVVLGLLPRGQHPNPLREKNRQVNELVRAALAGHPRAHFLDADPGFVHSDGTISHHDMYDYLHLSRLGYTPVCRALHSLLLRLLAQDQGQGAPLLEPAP
* hit, by the source's call; nt = not tested or not shown. Sampled rows, rich in hits. Any-hit rate of the full collection: about 2.8%.

SMILES | PAFAH2 inh | PAFAH1B2 FP inh | HTRA1 inhibitor | mABHD4 FP | pPAFAH FP inh | PAFAH1B3 inh
O=S1(=O)C=CCN1Cc1cn(Cc2cccc(C(F)(F)F)c2)nn1 | nt | nt | nt | 6 | nt | nt
COc1ccc(CCC(=O)Nc2nccs2)cc1OC | 2 | 5 | 0 | 2 | -5 | 12
CCOc1ccc(OCCCC(=O)Nc2nc3ccccc3[nH]2)cc1 | -2 | 2 | 0 | 2 | -1 | 5
Cc1ccc(S(=O)(=O)N2CCCC2C(=O)N2CCN(c3ccccc3)CC2)cc1 (configuration not stated) | nt | nt | nt | -1 | nt | nt
COc1ccc(CN2C(=O)c3ccccc3C2C(=O)NC2CCCC2)c(OC)c1 (configuration not stated) | 3 | 6 | -10 | 5 | 1 | -1
O=S(=O)(c1ccc2[nH]c3c(c2c1)CCCC3)N1CCCCC1 | 7 | 5 | -41 | 3 | 14 | 5
CC(C)c1[nH]nc2c1C(c1ccccc1)N(c1ccccc1)C2=O (configuration not stated) | nt | nt | nt | 11 | nt | nt
O=[N+]([O-])c1cccc(/C=N/Nc2nc(NCc3ccccc3)nc(N3CCOCC3)n2)c1O | 0 | 6 | -1 | 18 | 25* | 11
CCOC(=O)c1cnc2ccc(C)cc2c1N(C)Cc1ccccc1 | -6 | 4 | -30 | 3 | 25* | -4
CC[C@]12c3[nH]c4cc(CCC(=O)N(C)C)ccc4c3CCN1C(=O)[C@@H](CC(=O)NC/C=C(\C)CCC=C(C)C)C[C@@H]2C(=O)N1CCN(C(=O)c2ccco2)CC1 | 4 | 4 | -14 | nt | 34* | 7
COc1ccccc1-c1nnc2sc(COc3ccc(Cl)cc3)nn12 | 6 | 26* | -28 | -11 | 1 | -3
COCC(C)N=C1NN=C(c2cc(C)n(Cc3ccccc3Cl)c2C)CS1 (configuration not stated) | 6 | 7 | 2 | 4 | 26* | 10
N=c1c(S(=O)(=O)c2ccc(Cl)cc2)cc2c(=O)n3ccccc3nc2n1CCN1CCOCC1 | 7 | 37* | -10 | -2 | 6 | 2
O=C(CSc1nc2ccccc2n1-c1ccccc1)NCC1CCCO1 (configuration not stated) | 4 | -1 | -10 | 0 | 28* | 2
O=C(N/N=C/c1cc(Br)c(O)c(Br)c1)C1CC1 | -8 | 9 | 0 | -4 | 14 | 0
COc1cccc(CNC(=O)COC(=O)c2cccc(S(=O)(=O)N3CCN(C(C)=O)CC3)c2)c1 | 17 | 3 | 1 | 1 | 16 | 3
N#CC12COC3(CCCCC3C1(C#N)C#N)OC2=N (configuration not stated) | 38* | 20 | 21 | 24 | 5 | 35*
N#Cc1c(NC(=O)c2ccco2)sc2c1CCC2 | -50 | 11 | 6 | 16 | 30* | 4
CN(C)c1ccc(/C=C/c2ccc3ccccc3n2)cc1 | 5 | 2 | 1 | nt | 12 | 6
CC(C)c1ccc(C(CC(=O)c2ccc(Cl)cc2)C(=O)O)cc1 (configuration not stated) | -14 | 38* | -2 | -9 | 5 | -2
CCOC(=O)NC1(Nc2cccc(Cl)c2)Oc2ccccc2O1 | -3 | -3 | 21 | 32* | 33* | 8
Clc1ccc(N2CCN(/N=C/c3cccnc3)CC2)cc1 | 2 | 28* | 1 | -2 | 6 | 0
Clc1ccc(-c2nnc(SCc3cccc4ccccc34)n2-c2ccc(Cl)cc2)cc1 | nt | nt | nt | -15 | nt | nt
O=C(COC(=O)c1ccc([N+](=O)[O-])cc1)NC12CC3CC(CC(C3)C1)C2 | 16 | 16 | -5 | 11 | 4 | 4
Cc1ccc(NS(=O)(=O)c2ccccc2)c2c1CC(C)(C)O2 | 1 | 2 | -4 | -4 | 29* | -3
COc1ccc(N2CCN(c3ncnc4c3[nH]c3ccccc34)CC2)cc1 | 4 | -1 | -2 | 11 | 17 | 3
S=C(Nc1cccc(Cl)c1)OC1CCC12CCC(c1ccccc1)CC2 (configuration not stated) | nt | nt | nt | -5 | nt | nt
